Published values gathered from unrelated publications.
Lines come from different studies, so protocols differ.
Target: cGMP-dependent protein kinase 1 (PRKG1, Homo sapiens, UniProt Q13976)
One construct used (Q13976 1-671): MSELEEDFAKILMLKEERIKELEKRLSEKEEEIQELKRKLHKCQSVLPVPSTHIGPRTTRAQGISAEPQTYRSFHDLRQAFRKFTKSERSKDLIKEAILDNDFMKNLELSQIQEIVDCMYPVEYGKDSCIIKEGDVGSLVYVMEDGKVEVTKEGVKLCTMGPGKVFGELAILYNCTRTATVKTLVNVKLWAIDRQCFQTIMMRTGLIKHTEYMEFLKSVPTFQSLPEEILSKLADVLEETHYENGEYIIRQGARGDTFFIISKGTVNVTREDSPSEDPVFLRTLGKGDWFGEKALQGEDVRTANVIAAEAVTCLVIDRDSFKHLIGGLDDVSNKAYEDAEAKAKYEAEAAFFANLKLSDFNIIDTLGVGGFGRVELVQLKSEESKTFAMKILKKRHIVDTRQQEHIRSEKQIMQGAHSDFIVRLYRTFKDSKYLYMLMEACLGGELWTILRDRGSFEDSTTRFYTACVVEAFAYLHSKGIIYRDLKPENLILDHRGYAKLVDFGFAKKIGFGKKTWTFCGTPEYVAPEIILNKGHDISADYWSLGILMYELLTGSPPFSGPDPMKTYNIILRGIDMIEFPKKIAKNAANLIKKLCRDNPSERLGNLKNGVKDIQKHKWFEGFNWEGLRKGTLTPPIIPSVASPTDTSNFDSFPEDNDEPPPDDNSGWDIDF

With `CCCS(=O)(=O)Nc1ccc(F)c(C(=O)c2c[nH]c3ncc(-c4ccc(Cl)cc4)cc23)c1F` the inhibition was < 10% (enzyme activity, inhibitor; 1 µM).
The remaining binding of `C[C@H](c1ccc(F)cc1)N(Cc1cccc(C(=O)O)c1)C(=O)c1cnc2ccccc2c1` is reported as 100% (cell-free assay, competition with immobilised ligand; 1 µM).
The remaining activity of `CC(C)(C)c1nc(-c2cccc(NS(=O)(=O)c3c(F)cccc3F)c2F)c(-c2ccnc(N)n2)s1` is reported as 96% (enzyme activity, inhibitor, radiometric; 1 µM).
For `Cc1cc(-n2nc(Cc3cc(F)cc(C(F)(F)F)c3)nc2C)ccc1C(N)=O`, the remaining binding was 100% (cell-free assay, competition with immobilised ligand; 1 µM).
For `Cn1cnc(Br)c1C1=CN(c2ncnc3[nH]cnc23)CCS1`, the inhibition was 72.1% (enzyme activity, inhibitor, radiometric; 50 nM).
With `CN(C)c1ncnc(-c2ccc3nc(Nc4cc(CN5CCN(C(=O)CC(F)(F)F)CC5)ccn4)[nH]c3c2)c1Cl` the remaining binding was 94% (cell-free assay, competition with immobilised ligand; 1 µM).
For `Cc1ccc(C(=O)NCc2ccsc2)cc1C#Cc1cn(C(C)C)c2ncnc(N)c12`, the activity vs control was 87% (enzyme activity, inhibitor; 1 µM).
`Cc1cnc(NC2CCOCC2)nc1-n1cnc(C(=O)NC(CN)c2cc(F)cc(Cl)c2)c1` (centres unmarked) gave a remaining activity of 100% (enzyme activity, inhibitor, radiometric; 1 µM).
The remaining activity of `CCCOc1ccc(OC)c(F)c1C(=O)c1ccc(C(=O)N[C@@H]2CNC[C@H]2NC(=O)c2ccc3[nH]ncc3c2)cc1` is reported as 0% (enzyme activity, inhibitor; 0.75 µM).
The remaining binding of `c1ccc(N2CCN(Cc3nc4ccccc4[nH]3)CC2)nc1` is reported as 100% (binding, competition with immobilised ligand; 1 µM).
For `CC/C(=N\NC(=O)NCc1cccc(O)c1)c1ccc(O)c(C)c1O`, the inhibition was 55.7% (enzyme activity, inhibitor; 0.1 µM).
With `CC(C)c1ccc(NC(=O)c2cccs2)c(-c2nc3ccccc3[nH]c2=O)c1` the activity vs control was 123% (enzyme activity, inhibitor; 1 µM).
With `COc1cc2ncnc(Nc3ccc(Oc4ccccc4)cc3C)c2cc1OC` the inhibition was 1% (enzyme activity, inhibitor; 1 µM).
For `CCOc1cc(-c2nncn2C)ccc1Nc1ncc2cc(C)nc(NCC(C)(C)C)c2n1`, the inhibition was < 15% (enzyme activity, inhibitor, FRET; 1 µM).
`Cn1nc(C(=O)NCc2ccc(C(=O)O)cc2)cc1-c1ccc2[nH]ccc2c1` has a remaining binding of 100% (cell-free assay, competition with immobilised ligand; 0.1 µM).
With `CNC(=O)c1cc(Oc2ccc(NC(=O)Nc3ccc(Cl)c(C(F)(F)F)c3)cc2)ccn1` the inhibition was -2% (enzyme activity, inhibitor; 10 µM).
The remaining signal of `Nc1ncnc2occ(-c3ccc(NC(=O)Nc4cc(C(F)(F)F)ccc4F)cc3)c12` is reported as 87% (cell-free assay, inhibitor; 20 µM).
